Active and inactive are the calls of the source. The rule behind the calls is not given here.
What was measured:
[1] = Antitumor activity against human MOLM16 cells xenografted in SCID mouse assessed as tumor growth at 25 mg/kg, iv administered weekly measured after 2 weeks relative to control; format: functional
In short: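 SCID mice bearing MOLM-16 xenografts given compound iv once weekly at 25 or 50 mg/kg. Tumor volume and body weight measured every 2 days. Growth inhibition expressed against vehicle-treated controls.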

[2] = biological target: T1, Signal transducer and activator of transcription 4 (Homo sapiens, UniProt Q14765); experiment: Binding affinity to human recombinant STAT4 assessed as dissociation constant incubated for 15 mins by biolayer interferometry
T1 sequence (Q14765 whole entry): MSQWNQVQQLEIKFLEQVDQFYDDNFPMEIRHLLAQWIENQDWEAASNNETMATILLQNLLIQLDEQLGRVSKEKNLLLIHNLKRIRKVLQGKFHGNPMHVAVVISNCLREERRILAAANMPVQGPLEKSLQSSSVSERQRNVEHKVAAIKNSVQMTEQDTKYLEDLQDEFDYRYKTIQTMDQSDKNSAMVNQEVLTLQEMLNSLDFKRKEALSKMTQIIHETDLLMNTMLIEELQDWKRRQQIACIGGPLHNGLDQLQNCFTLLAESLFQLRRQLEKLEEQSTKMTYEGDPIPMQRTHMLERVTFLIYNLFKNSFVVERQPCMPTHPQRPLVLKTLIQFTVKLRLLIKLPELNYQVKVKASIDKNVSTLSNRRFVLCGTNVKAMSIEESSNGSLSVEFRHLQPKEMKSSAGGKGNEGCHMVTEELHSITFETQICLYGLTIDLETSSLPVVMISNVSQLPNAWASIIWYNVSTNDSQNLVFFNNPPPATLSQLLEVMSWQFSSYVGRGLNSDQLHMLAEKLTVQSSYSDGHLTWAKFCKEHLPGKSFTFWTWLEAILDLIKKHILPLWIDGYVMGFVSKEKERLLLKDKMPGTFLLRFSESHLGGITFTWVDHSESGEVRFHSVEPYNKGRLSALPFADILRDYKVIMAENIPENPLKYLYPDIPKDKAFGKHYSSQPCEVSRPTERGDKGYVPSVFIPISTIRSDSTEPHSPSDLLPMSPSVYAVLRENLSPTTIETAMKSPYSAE
In short: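 Biolayer interferometry with recombinant human STAT1, STAT2, STAT3, STAT4, STAT5A, STAT5B or STAT6 proteins containing their SH2 domain. Compound run in 2× serial dilutions from 200 nM. Kd taken from steady-state fitting of equilibrium responses against concentration using a 1:1 binding model.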

[3] = biological target: Protein cereblon/Signal transducer and activator of transcription 1-alpha/beta (Homo sapiens) (UniProt P42224+Q96SW2); experiment: Protac activity at CRBN/STAT1 in human MOLM16 cells assessed as STAT1 degradation at 0.25 to 100 uM incubated for 4 hrs by Western blot analysis; format: cell-based; conditions: dose 0.25-100 µM
In short: (§1)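 Cells treated 4 h with compounds across 25 nM to 100 μM; STAT proteins detected by Western blot with GAPDH as loading control; STAT3 DC50 estimated by densitometry of STAT3 relative to GAPDH. Applies to MOLM-16 for all STATs, and to SU-DHL-1 and SUP-M2 for STAT3.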

[4] = biological target: Protein cereblon/Signal transducer and activator of transcription 3 (Homo sapiens, UniProt P40763+Q96SW2); experiment: Protac activity at CRBN/STAT3 in human MOLM-16 cells assessed as degradation of STAT3 incubated for 4 hrs by western blot analysis; format: cell-based; conditions: molm16; in short: as §1
Chain of Protein cereblon/Signal transducer and activator of transcription 3 (P40763 whole entry): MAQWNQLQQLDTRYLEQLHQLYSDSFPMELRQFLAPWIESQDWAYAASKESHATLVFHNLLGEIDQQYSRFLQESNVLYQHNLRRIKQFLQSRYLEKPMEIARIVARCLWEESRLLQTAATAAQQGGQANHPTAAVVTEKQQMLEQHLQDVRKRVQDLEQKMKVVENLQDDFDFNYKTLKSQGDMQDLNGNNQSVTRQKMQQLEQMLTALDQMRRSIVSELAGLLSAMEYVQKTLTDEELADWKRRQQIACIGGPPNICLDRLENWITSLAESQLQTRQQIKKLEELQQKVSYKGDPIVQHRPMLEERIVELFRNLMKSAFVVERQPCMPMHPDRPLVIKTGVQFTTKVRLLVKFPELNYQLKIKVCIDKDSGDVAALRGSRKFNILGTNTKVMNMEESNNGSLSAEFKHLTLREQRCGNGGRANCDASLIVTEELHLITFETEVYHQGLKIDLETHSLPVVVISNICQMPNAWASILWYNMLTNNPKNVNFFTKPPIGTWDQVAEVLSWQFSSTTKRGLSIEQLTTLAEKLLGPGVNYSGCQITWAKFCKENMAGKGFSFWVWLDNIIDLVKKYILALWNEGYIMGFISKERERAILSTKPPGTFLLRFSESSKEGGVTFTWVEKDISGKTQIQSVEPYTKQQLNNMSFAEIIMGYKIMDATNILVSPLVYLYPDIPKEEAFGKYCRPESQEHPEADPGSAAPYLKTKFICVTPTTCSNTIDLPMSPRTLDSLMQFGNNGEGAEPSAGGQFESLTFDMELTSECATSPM
Chain of Protein cereblon/Signal transducer and activator of transcription 3 (Q96SW2 whole entry): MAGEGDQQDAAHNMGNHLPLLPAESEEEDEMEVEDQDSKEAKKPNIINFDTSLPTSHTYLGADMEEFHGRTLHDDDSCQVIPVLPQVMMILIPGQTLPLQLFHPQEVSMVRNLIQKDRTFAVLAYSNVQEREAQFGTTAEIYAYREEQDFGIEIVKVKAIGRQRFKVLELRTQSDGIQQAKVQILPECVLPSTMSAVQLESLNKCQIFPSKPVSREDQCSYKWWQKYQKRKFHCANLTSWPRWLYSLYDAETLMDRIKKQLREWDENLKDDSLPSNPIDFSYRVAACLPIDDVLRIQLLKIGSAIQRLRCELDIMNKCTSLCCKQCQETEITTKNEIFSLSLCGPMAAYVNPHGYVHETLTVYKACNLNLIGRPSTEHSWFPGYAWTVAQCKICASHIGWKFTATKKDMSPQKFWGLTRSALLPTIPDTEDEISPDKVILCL

| Structure (SMILES) | Activity [1] [%] | Kd [2] [nM] | Activity [3] | DC50 [4] [nM] |
| --- | --- | --- | --- | --- |
| NC(=O)CC[C@H](NC(=O)[C@@H]1CC[C@@H]2CCN(C(=O)CCCCCC#Cc3cccc4c3CN(C3CCC(=O)NC3=O)C4=O)C[C@H](NC(=O)c3cc4cc(C(=O)P(=O)(O)O)ccc4[nH]3)C(=O)N21)C(=O)NC(c1ccccc1)c1ccccc1 (some centres undefined) | 87 | > 10 | – | – |
| NC(=O)CC[C@H](NC(=O)[C@@H]1CC[C@@H]2CCN(C(=O)CCCCCC#Cc3cccc4c3CN(C3CCC(=O)NC3=O)C4=O)C[C@H](NC(=O)c3cc4cc(C(F)(F)P(=O)(O)O)ccc4[nH]3)C(=O)N21)C(=O)NC(c1ccccc1)c1ccccc1 (some centres undefined) | – | – | inactive | 380 |

Reference: ChEMBL document CHEMBL4706770, “SD-91 as A Potent and Selective STAT3 Degrader Capable of Achieving Complete and Long-Lasting Tumor Regression” (ACS Med Chem Lett, 2021)
